Screening results (PubChem)
KCNK9 block – blocks the human KCNK9 two-pore domain potassium channel | B-score at 10 µM | 310,000 compounds, 1.2% hits | Q9NPC2 | HEK293 KCNK9, FluxOR thallium flux fluorescence; active compounds read low;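 active = ratio B-score over 3 SD below the library mean, with starting fluorescence within 5 SD of its mean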;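 note: negative B-score means less thallium flux so channel inhibition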
KCNQ1 inh – blocks the human KCNQ1 potassium channel. P51787. CHO-K1 KCNQ1, FluxOR thallium flux fluorescence; active compounds read high. B-score at 10 µM. 310,000 compounds, 1.3% hits;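 active = compounds whose thallium flux B-score, printed positive for inhibition, exceeds three library SD while starting fluorescence stays within three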;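 note: channel opened by potassium depolarization with thallium stimulus after 20 min compound exposure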
Target sequence (P51787 whole entry, looked up): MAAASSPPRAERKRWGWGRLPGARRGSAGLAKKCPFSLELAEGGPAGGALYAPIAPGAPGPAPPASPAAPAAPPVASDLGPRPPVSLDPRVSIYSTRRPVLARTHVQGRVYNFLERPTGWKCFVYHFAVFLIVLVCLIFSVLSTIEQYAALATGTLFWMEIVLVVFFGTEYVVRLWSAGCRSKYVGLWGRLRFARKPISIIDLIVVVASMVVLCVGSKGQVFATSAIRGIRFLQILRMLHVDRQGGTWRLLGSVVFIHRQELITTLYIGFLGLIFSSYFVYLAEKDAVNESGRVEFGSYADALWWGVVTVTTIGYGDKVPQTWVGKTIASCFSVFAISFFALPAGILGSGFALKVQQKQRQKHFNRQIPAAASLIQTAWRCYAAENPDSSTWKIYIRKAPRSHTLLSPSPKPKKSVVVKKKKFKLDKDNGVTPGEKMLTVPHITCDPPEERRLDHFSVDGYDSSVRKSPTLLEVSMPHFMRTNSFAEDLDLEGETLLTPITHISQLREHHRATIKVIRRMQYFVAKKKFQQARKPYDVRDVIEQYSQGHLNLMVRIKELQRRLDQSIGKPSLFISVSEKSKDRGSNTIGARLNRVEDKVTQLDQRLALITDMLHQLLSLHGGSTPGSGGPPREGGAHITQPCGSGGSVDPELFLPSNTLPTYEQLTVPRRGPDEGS
Kir21 inh – Kir2.1 (mouse) channel inhibition; HEK293-Kir2.1, FluxOR thallium flux fluorescence; active compounds read low; B-score at 10 µM; 310,000 compounds, 0.85% hits; AID 1672;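 active = fluorescence ratio B-score at or below minus 3 SD of library scores, with starting-brightness B-score within 2 SD, cut at about -4.2 in these data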;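 note: channel flux triggered by added potassium and thallium sulfate stimulus; B-score of peak minus minimum fluorescence over baseline after thallium stimulus; more negative B-score means stronger Kir2.1 block with less thallium influx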
KCNK3 inh – human KCNK3 channel inhibition, primary screen | O14649 | 340,000 compounds, 0.84% hits | AID 602410 | B-score at 10 µM | CHO-KCNK3 thallium flux, FluxOR fluorescence; active compounds read low;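 active = B-score under library mean minus 4 SD, starting fluorescence ratio at most library mean plus 5 SD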;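 note: more negative B-score means stronger inhibition of thallium flux through KCNK3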
KCNQ1 pot – potentiates or activates the human KCNQ1 potassium channel; CHO-K1 KCNQ1, thallium flux FluxOR fluorescence; active compounds read high; B-score at 10 µM; 310,000 compounds, 0.35% hits;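 active = fluorescence ratio B-score, a plate-corrected score, at least three library SD, with initial intensity B-score within 5 SD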
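Assay system: CHO-K1 cells stably expressing KCNQ1; Medium: assay buffer with matched DMSO; Also added: K+/Tl+ depolarizing stimulus; Dosing: single dose; Timing: dye 90 min, compound 20 min, room temperature; Measured by: kinetic FluxOR thallium fluorescence, 10-s 1-Hz baseline, 110-s post-stimulus read; Read-out: peak-minus-minimum fluorescence over initial fluorescence, negative-control normalized, B-scored.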
hERG protect – hERG (human) protection from proarrhythmic block | Q12809 | CHO-hERG, FluxOR thallium flux, dofetilide IC70 present | activation (rescue from dofetilide block), less the hit threshold, % at 10 µM | 310,000 compounds, 0.51% hits | AID 1511;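 active = activation above the mean of controls blocked by dofetilide plus 5 SD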;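 note: thallium influx through hERG after potassium depolarization seen as dye fluorescence rise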
KCNK9 inh conf – human KCNK9 inhibitor confirmation; shares compounds with KCNK9 block; HEK293 KCNK9 cells, FluxOR thallium flux fluorescence; inhibition, % at 10 µM; 4,900 compounds, 43% hits;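 active = thallium signal inhibited by more than 5 SD of the compound-free buffer control wells, on both duplicate plates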
Kir2-1 spec – mouse Kir2.1 off-target activity of KCNK9 modulators | 4,900 compounds, 4% hits | inhibition, % at 10 µM | shares compounds with KCNK9 block | Kir2.1 cells, FluxOR thallium flux fluorescence;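 active = thallium signal drop more than 5 SD beyond the mean of the no-compound control wells, seen in both duplicate plates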;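 note: signal is fluorescence rise after thallium addition divided by baseline fluorescence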
HEK293 Tl ctr – second counter-screen for KCNK9 modulators: effect in non-induced cells | 4,900 compounds, 40% hits | inhibition, % at 10 µM | shares compounds with KCNK9 block | non-induced KCNK9-HEK293, FluxOR thallium flux;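 active = thallium signal drop beyond 5 SD of the untreated control mean, on both duplicate plates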
KCNK3 inh conf – human KCNK3 channel inhibition, confirmation assay | CHO-KCNK3 thallium flux, FluxOR fluorescence; 0% buffer, 100% carvedilol maximal block | 2,400 compounds, 99% hits | shares compounds with KCNK3 inh | ratio percent of control, % at 10 µM | AID 651638;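 active = ratio percent of control, averaged over triplicates, above buffer control mean plus 5 SD, cut at about 64% in these data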;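 note: ratio is the fluorescence rise from min to max over baseline after thallium stimulus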
KCNK3 noninduced – activity in cells without induced KCNK3 expression. shares compounds with KCNK3 inh. non-induced KCNK3 parental cells, FluxOR thallium flux; active compounds read low. thallium flux ratio (lower = more inhibition) at 10 µM. 2,400 compounds, 40% hits. AID 651747;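 active = thallium flux ratio, averaged over three wells, more than 5 SD below the buffer control mean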;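 note: host cells are CHO cells without KCNK3 induction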
Hits are given with their value. Hits are enriched below; roughly 3.7% of the tested compounds scored in any of these assays.

For Cc1cc(C(=O)N2CCCC(C(=O)c3ccc(Cl)cc3C)C2)no1 (centres undefined) the results were KCNK9 block inactive, KCNQ1 inh inactive, Kir21 inh inactive, KCNK3 inh inactive, KCNQ1 pot inactive and hERG protect inactive.
CCOC(=O)c1sc(N)c(C(=O)Nc2ccccc2OC)c1C was read as KCNK9 block inactive, KCNQ1 inh inactive, Kir21 inh inactive, KCNK3 inh inactive, KCNQ1 pot inactive and hERG protect inactive.
Screening CC(C)OCCCNC(=O)C1CC(=O)N(CCc2ccccc2)C1 (centres undefined) returned KCNK9 block inactive, KCNQ1 inh inactive, Kir21 inh inactive, KCNK3 inh inactive, KCNQ1 pot inactive and hERG protect inactive.
CN(C)c1ccc(C(CNC(=O)c2ccccc2)c2c[nH]c3ccccc23)cc1 (centres undefined) was read as KCNK9 block -13.3, KCNQ1 inh inactive, Kir21 inh inactive, KCNK3 inh -9.22, KCNQ1 pot inactive, hERG protect inactive, KCNK9 inh conf 54.0%, Kir2-1 spec inactive, HEK293 Tl ctr 27.0%, KCNK3 inh conf 101.0 and KCNK3 noninduced 0.139.
O=S(=O)(c1ccc(Br)s1)N1CCC(Cc2ccccc2)CC1 was read as KCNK9 block inactive, KCNQ1 inh inactive, Kir21 inh inactive, KCNK3 inh -9.1, KCNQ1 pot inactive, hERG protect inactive, KCNK9 inh conf inactive, Kir2-1 spec inactive, HEK293 Tl ctr inactive, KCNK3 inh conf 100 and KCNK3 noninduced inactive.
CN(CC1CCCN(CCc2cccc(C(F)(F)F)c2)C1)C(=O)c1cc2ccccc2o1 (centres undefined) was read as KCNK9 block inactive, KCNQ1 inh inactive, Kir21 inh inactive, KCNK3 inh inactive, KCNQ1 pot inactive, hERG protect inactive, KCNK9 inh conf inactive, Kir2-1 spec inactive and HEK293 Tl ctr inactive.
`O=C(NNC(=O)c1ccccc1OCc1ccccc1)c1ccccc1F` gave KCNK9 block -9.8, KCNQ1 inh inactive, Kir21 inh inactive, KCNK3 inh -11, KCNQ1 pot inactive, hERG protect inactive, KCNK9 inh conf 29%, Kir2-1 spec inactive, HEK293 Tl ctr 24%, KCNK3 inh conf 118 and KCNK3 noninduced 0.15.
Screening CC1(C)CC(=O)C2=C(C1)N1C(=C(C#N)C2c2ccccc2Cl)N=C(N)c2ccccc21 (centres undefined) returned KCNK9 block -15, KCNQ1 inh inactive, Kir21 inh inactive, KCNK3 inh -13, KCNQ1 pot inactive, hERG protect inactive, KCNK9 inh conf 42%, Kir2-1 spec inactive, HEK293 Tl ctr 44%, KCNK3 inh conf 90 and KCNK3 noninduced inactive.
Screening C=CCNc1nc(-c2c(C)nc3sccn23)cs1 returned KCNK9 block inactive, KCNQ1 inh inactive, Kir21 inh inactive, KCNK3 inh inactive, KCNQ1 pot inactive and hERG protect inactive.
`Cc1cc(C)c2cc(CN(CC3CCCO3)C(=S)NCc3ccco3)c(=O)[nH]c2c1` (centres undefined) gave KCNK9 block -9.5, KCNQ1 inh inactive, Kir21 inh inactive, KCNK3 inh -9.8, KCNQ1 pot inactive, hERG protect inactive, KCNK9 inh conf 29%, Kir2-1 spec inactive, HEK293 Tl ctr 33%, KCNK3 inh conf 113 and KCNK3 noninduced inactive.
`O=C(COC(=O)c1ccccc1[N+](=O)[O-])c1ccc2c(c1)OCO2` gave KCNK9 block inactive, KCNQ1 inh inactive, Kir21 inh inactive, KCNK3 inh inactive, KCNQ1 pot inactive and hERG protect inactive.
CCc1cc(=O)oc2cc(C)cc(OCC(=O)N3CCC(C(=O)NC(C)C)(c4ccccc4)CC3)c12 was read as KCNK9 block -19, KCNQ1 inh inactive, Kir21 inh inactive, KCNK3 inh -14, KCNQ1 pot inactive, hERG protect inactive, KCNK9 inh conf 65%, Kir2-1 spec inactive, HEK293 Tl ctr 26%, KCNK3 inh conf 100 and KCNK3 noninduced inactive.
Screening COc1cccc(CNCC(O)(c2ccc(Cl)cc2)c2ccc(Cl)cc2)c1 returned KCNK9 block -13, KCNQ1 inh 7, Kir21 inh inactive, KCNK3 inh inactive, KCNQ1 pot inactive, hERG protect inactive, KCNK9 inh conf inactive, Kir2-1 spec inactive, HEK293 Tl ctr 38%, KCNK3 inh conf 139 and KCNK3 noninduced 0.15.
`O=C(CN1CCN(c2ccccn2)CC1)N1c2ccccc2Sc2ccc(C(F)(F)F)cc21` gave KCNK9 block inactive, KCNQ1 inh inactive, Kir21 inh inactive, KCNK3 inh inactive, KCNQ1 pot inactive, hERG protect inactive, KCNK9 inh conf inactive, Kir2-1 spec inactive and HEK293 Tl ctr inactive.
Screening COc1cccc(-c2nn(-c3ccccc3)cc2C(=O)Nc2nccs2)c1 returned KCNK9 block -15.2, KCNQ1 inh 6, Kir21 inh inactive, KCNK3 inh -10.5, KCNQ1 pot inactive, hERG protect inactive, KCNK9 inh conf 35.0%, Kir2-1 spec inactive, HEK293 Tl ctr inactive, KCNK3 inh conf 99.7 and KCNK3 noninduced 0.122.
`Cc1[nH]c2ccc(F)cc2c1CCN(Cc1cccnc1)C(=S)Nc1ccc(F)cc1` gave KCNK9 block -9.6, KCNQ1 inh inactive, Kir21 inh inactive, KCNK3 inh -9.5, KCNQ1 pot inactive, hERG protect inactive, KCNK9 inh conf inactive, Kir2-1 spec inactive, HEK293 Tl ctr 26%, KCNK3 inh conf 103 and KCNK3 noninduced inactive.
Cn1cc([N+](=O)[O-])c(C(=O)Nc2cc(Oc3ccccc3)cc([N+](=O)[O-])c2)n1 was read as KCNK9 block inactive, KCNQ1 inh inactive, Kir21 inh inactive, KCNK3 inh inactive, KCNQ1 pot inactive and hERG protect inactive.
For O=C(Oc1ccc2ccccc2c1Br)N1CCCCCC1 the results were KCNK9 block -12.2, KCNQ1 inh inactive, Kir21 inh inactive, KCNK3 inh inactive, KCNQ1 pot inactive, hERG protect inactive, KCNK9 inh conf 68.0%, Kir2-1 spec inactive, HEK293 Tl ctr 36.0%, KCNK3 inh conf 108.3 and KCNK3 noninduced inactive.
For CC(=O)Nc1ccc(S(=O)(=O)NCc2nc(-c3ccccc3C)no2)cc1 the results were KCNK9 block inactive, KCNQ1 inh inactive, Kir21 inh inactive, KCNK3 inh inactive, KCNQ1 pot inactive and hERG protect inactive.
CCN1CCN(Cc2ccc(NC(=O)c3cc(NC(=O)C(=O)c4c[nH]c5ccccc45)cc(OC)c3)cc2C(F)(F)F)CC1 was read as KCNK9 block inactive, KCNQ1 inh inactive, Kir21 inh inactive, KCNK3 inh inactive, KCNQ1 pot inactive and hERG protect inactive.
